# ChEMBL document CHEMBL3608279, “Discovery and Characterization of a Water-Soluble Prodrug of a Dual Inhibitor of Bacterial DNA Gyrase and Topoisomerase IV” (ACS Med Chem Lett, 2015)
# What was measured:
# Staphylococcus aureus [1] = test: Antibacterial activity against methicillin-resistant Staphylococcus aureus 509 in po dosed neutropenic CD1 mouse pneumonia model assessed as decrease in bacterial burden in lung administered as bid measured after 24 hrs; type: functional; details: for MIC: Staphylococcus aureus, 509, Lung
# Summary of the method: (§1)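 Neutropenic female CD-1 mice, 6 per group, infected in the lung with the MRSA isolate. Oral dosing began 3 h after challenge at 7.5, 15 and 30 mg/kg BID. Lungs were taken after 24 h of treatment and bacterial burden counted as CFU. Early-control and vehicle-treated groups served as reference. The levofloxacin comparator was given TID subcutaneously.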
# Staphylococcus aureus [2] = test: Antibacterial activity against methicillin/levofloxacin-resistant Staphylococcus aureus 156 in po dosed neutropenic CD1 mouse pneumonia model assessed as decrease in bacterial burden in lung administered as bid measured after 24 hrs; type: functional; details: for MIC: Staphylococcus aureus, 156, Lung; summary of the method: as §1
# Plasma [3] = test: Drug uptake in rat plasma at 3 mg/kg, po by LC-MS/MS analysis; type: ADME, organism-based; details: in vivo
# Summary of the method: (§2)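 Prodrug given orally to rat and dog at 3 mg/kg and to monkey at 30 mg/kg. Plasma parent exposure measured, with oral dosing of the parent at the same nominal dose as comparator.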
# Plasma [4] = test: Drug uptake in dog plasma at 3 mg/kg, po by LC-MS/MS analysis; type: ADME, organism-based, Canis lupus familiaris; details: in vivo; summary of the method: as §2
# Plasma [5] = test: Drug uptake in monkey plasma at 30 mg/kg, po by LC-MS/MS analysis; type: ADME, organism-based, Macaca mulatta; details: rhesus monkey, in vivo; summary of the method: as §2
# Plasma [6] = test: Drug uptake in dog plasma at 1 mg/kg, iv measured at 4 hrs by LC-MS/MS analysis; type: ADME, organism-based, Canis lupus familiaris; details: in vivo
# Summary of the method: (§3)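 Single IV dose, 1 mg/kg nominal, given to rat, dog and monkey. Plasma sampled over time for both prodrug and parent, with the parent exposure expressed as AUC. Dosing the parent itself IV at the same nominal dose served as the comparator.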
# Plasma [7] = test: Drug uptake in rat plasma at 1 mg/kg, iv measured at 4 hrs by LC-MS/MS analysis; type: ADME, organism-based; details: in vivo; summary of the method: as §3
# Plasma [8] = test: Drug uptake in monkey plasma at 1 mg/kg, iv measured at 4 hrs by LC-MS/MS analysis; type: ADME, organism-based, Macaca mulatta; details: rhesus monkey, in vivo; summary of the method: as §3
# Staphylococcus aureus [9] = test: Antibacterial activity against Staphylococcus aureus ATCC 29213; type: functional
# Enterococcus faecalis = test: Antibacterial activity against Enterococcus faecalis ATCC 29212; type: functional
# Enterococcus faecium = test: Antibacterial activity against Enterococcus faecium ATCC 49624; type: functional
# Streptococcus pneumoniae = test: Antibacterial activity against Streptococcus pneumoniae ATCC 10015; type: functional
# DNA gyrase = DNA gyrase (Staphylococcus aureus, UniProt P0A0K8+P20831); test: Inhibition of Staphylococcus aureus DNA gyrase; type: protein-complex assay
# Sequence of DNA gyrase (P0A0K8 whole entry): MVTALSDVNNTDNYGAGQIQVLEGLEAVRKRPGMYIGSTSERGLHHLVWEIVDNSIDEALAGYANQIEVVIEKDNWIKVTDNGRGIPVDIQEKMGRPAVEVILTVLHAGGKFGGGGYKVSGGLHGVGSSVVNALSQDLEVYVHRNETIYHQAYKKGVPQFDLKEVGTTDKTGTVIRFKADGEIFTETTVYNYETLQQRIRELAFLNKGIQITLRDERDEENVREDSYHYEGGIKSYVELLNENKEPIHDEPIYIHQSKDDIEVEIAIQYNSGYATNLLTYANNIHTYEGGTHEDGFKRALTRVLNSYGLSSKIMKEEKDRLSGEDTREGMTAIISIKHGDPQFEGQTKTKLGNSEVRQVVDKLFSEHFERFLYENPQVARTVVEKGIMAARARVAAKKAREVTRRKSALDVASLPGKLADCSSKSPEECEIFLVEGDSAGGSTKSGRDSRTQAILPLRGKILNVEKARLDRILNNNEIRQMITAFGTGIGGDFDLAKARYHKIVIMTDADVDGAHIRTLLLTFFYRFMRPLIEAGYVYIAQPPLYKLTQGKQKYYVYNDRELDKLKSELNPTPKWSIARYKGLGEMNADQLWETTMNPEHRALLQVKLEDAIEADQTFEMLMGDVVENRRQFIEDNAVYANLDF
# Sequence of DNA gyrase (P20831 whole entry): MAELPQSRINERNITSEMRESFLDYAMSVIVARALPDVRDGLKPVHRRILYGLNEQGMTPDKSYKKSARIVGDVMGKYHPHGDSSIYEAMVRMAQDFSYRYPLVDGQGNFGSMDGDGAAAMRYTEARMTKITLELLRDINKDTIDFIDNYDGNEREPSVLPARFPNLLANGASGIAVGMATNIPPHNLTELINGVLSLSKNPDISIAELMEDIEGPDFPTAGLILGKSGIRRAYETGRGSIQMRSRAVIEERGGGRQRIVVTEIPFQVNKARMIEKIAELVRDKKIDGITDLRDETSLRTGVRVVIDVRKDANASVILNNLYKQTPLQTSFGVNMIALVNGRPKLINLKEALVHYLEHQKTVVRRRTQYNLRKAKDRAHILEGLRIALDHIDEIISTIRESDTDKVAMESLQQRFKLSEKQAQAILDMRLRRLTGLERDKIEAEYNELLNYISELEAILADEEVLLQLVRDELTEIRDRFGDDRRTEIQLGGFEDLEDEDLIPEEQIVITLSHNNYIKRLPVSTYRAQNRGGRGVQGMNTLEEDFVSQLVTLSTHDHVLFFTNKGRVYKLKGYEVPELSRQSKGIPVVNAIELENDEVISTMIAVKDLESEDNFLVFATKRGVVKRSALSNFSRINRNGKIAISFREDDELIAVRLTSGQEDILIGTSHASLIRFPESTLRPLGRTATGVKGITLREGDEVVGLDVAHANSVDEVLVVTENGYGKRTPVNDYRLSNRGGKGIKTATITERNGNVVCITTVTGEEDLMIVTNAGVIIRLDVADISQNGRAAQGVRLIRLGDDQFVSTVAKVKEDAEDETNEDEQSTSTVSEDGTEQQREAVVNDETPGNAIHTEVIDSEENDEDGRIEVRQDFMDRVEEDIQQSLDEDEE
# Topoisomerase IV = Topoisomerase IV (Staphylococcus aureus, UniProt P0C1S7+P0C1U9); test: Inhibition of Staphylococcus aureus DNA topoisomerase 4; type: protein-complex assay
# Sequence of Topoisomerase IV (P0C1U9 whole entry): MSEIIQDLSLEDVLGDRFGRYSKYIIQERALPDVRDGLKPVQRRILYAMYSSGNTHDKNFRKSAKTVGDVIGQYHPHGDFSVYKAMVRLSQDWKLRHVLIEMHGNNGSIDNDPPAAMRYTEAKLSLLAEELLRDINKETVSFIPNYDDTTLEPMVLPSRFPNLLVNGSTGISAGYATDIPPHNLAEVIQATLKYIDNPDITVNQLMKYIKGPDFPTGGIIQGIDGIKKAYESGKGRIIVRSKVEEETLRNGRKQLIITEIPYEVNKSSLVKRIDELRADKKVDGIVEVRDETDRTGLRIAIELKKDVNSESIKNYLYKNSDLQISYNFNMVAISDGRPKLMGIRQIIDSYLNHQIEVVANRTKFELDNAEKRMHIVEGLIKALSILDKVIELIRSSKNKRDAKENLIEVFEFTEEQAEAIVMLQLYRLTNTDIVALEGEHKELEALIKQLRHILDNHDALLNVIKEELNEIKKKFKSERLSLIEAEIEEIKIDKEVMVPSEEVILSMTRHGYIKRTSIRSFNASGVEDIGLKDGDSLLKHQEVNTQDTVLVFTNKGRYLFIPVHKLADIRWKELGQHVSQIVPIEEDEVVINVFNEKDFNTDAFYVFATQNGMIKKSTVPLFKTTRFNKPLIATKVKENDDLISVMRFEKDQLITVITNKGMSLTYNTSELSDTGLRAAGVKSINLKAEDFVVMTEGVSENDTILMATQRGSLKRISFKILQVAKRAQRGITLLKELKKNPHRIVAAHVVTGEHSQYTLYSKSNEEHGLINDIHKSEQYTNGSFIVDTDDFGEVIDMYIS
# Sequence of Topoisomerase IV (P0C1S7 whole entry): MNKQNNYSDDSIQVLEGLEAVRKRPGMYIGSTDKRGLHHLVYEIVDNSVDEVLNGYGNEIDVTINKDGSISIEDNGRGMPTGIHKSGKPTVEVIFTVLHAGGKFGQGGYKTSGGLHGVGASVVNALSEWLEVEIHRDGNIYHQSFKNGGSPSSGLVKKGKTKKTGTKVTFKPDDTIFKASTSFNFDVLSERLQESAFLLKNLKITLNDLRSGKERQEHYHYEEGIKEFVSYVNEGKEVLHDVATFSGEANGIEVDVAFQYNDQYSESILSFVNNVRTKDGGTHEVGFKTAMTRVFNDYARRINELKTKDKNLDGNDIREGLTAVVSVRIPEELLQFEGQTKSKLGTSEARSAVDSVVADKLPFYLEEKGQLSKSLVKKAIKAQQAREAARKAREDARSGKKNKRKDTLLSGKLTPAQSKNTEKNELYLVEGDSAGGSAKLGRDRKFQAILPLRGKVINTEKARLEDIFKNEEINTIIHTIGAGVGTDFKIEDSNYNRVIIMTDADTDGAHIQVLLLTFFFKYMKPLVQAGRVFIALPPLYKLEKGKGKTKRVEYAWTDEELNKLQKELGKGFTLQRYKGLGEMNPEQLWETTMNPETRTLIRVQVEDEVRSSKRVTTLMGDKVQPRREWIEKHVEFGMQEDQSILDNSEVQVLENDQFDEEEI
# [10] = (§4) Apparent permeability across apical to basolateral side in MDCK cells; type: ADME, cell-based, Canis lupus familiaris; details: dog
# Summary of the method: (§5)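 Papp measured in wild-type MDCK cells in both apical-to-basolateral and basolateral-to-apical directions; values expressed in units of 1 × 10–6 cm/sec.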
# [11] = (§6) Apparent permeability across basolateral to apical side in MDCK cells; type: ADME, cell-based, Canis lupus familiaris; details: dog; summary of the method: as §5
# Plasma [12] = test: Prodrug conversion in rat plasma assessed as formation of 1-ethyl-3-[6-fluoro-5-[2-(1-hydroxy-1-methyl-ethyl)pyrimidin-5-yl]-7-[(2R)-tetrahydrofuran-2-yl]-1H-benzimidazol-2-yl]urea at 3 mg/kg, po by LC-MS/MS analysis; type: ADME, organism-based; details: in vivo; summary of the method: as §2
# Plasma [13] = test: Prodrug conversion in dog plasma assessed as formation of 1-ethyl-3-[6-fluoro-5-[2-(1-hydroxy-1-methyl-ethyl)pyrimidin-5-yl]-7-[(2R)-tetrahydrofuran-2-yl]-1H-benzimidazol-2-yl]urea at 3 mg/kg, po by LC-MS/MS analysis; type: ADME, organism-based, Canis lupus familiaris; details: in vivo; summary of the method: as §2
# Plasma [14] = test: Prodrug conversion in monkey plasma assessed as formation of 1-ethyl-3-[6-fluoro-5-[2-(1-hydroxy-1-methyl-ethyl)pyrimidin-5-yl]-7-[(2R)-tetrahydrofuran-2-yl]-1H-benzimidazol-2-yl]urea at 30 mg/kg, po by LC-MS/MS analysis; type: ADME, organism-based, Macaca mulatta; details: rhesus monkey, in vivo; summary of the method: as §2
# Liver [15] = test: Prodrug conversion in rat liver S9 fractions assessed as formation of 1-ethyl-3-[6-fluoro-5-[2-(1-hydroxy-1-methyl-ethyl)pyrimidin-5-yl]-7-[(2R)-tetrahydrofuran-2-yl]-1H-benzimidazol-2-yl]urea by Michaelis-Menten plot analysis; type: ADME, subcellular, Liver S9 fraction
# Summary of the method: (§7)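 Prodrug incubated across 1 to 1000 μM in liver and intestinal S9 fractions from rat, dog, monkey and human. Formation of the parent compound was followed to characterize conversion kinetics.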
# Liver [16] = test: Prodrug conversion in dog liver S9 fractions assessed as formation of 1-ethyl-3-[6-fluoro-5-[2-(1-hydroxy-1-methyl-ethyl)pyrimidin-5-yl]-7-[(2R)-tetrahydrofuran-2-yl]-1H-benzimidazol-2-yl]urea by Michaelis-Menten plot analysis; type: ADME, subcellular, Canis lupus familiaris, Liver S9 fraction; summary of the method: as §7
# [17] = Prodrug conversion in monkey liver S9 fractions assessed as formation of 1-ethyl-3-[6-fluoro-5-[2-(1-hydroxy-1-methyl-ethyl)pyrimidin-5-yl]-7-[(2R)-tetrahydrofuran-2-yl]-1H-benzimidazol-2-yl]urea by Michaelis-Menten plot analysis; type: ADME, subcellular, Macaca mulatta, Liver S9 fraction; details: rhesus monkey; summary of the method: as §7
# Liver [18] = test: Prodrug conversion in human liver S9 fractions assessed as formation of 1-ethyl-3-[6-fluoro-5-[2-(1-hydroxy-1-methyl-ethyl)pyrimidin-5-yl]-7-[(2R)-tetrahydrofuran-2-yl]-1H-benzimidazol-2-yl]urea by Michaelis-Menten plot analysis; type: ADME, subcellular, Liver S9 fraction; summary of the method: as §7
# Intestine = test: Prodrug conversion in rat intestine S9 fractions assessed as formation of 1-ethyl-3-[6-fluoro-5-[2-(1-hydroxy-1-methyl-ethyl)pyrimidin-5-yl]-7-[(2R)-tetrahydrofuran-2-yl]-1H-benzimidazol-2-yl]urea by Michaelis-Menten plot analysis; type: ADME, tissue-based; summary of the method: as §7
# [19] = Prodrug conversion in dog intestine S9 fractions assessed as formation of 1-ethyl-3-[6-fluoro-5-[2-(1-hydroxy-1-methyl-ethyl)pyrimidin-5-yl]-7-[(2R)-tetrahydrofuran-2-yl]-1H-benzimidazol-2-yl]urea by Michaelis-Menten plot analysis; type: ADME, tissue-based, Canis lupus familiaris; summary of the method: as §7
# [20] = Prodrug conversion in monkey intestine S9 fractions assessed as formation of 1-ethyl-3-[6-fluoro-5-[2-(1-hydroxy-1-methyl-ethyl)pyrimidin-5-yl]-7-[(2R)-tetrahydrofuran-2-yl]-1H-benzimidazol-2-yl]urea by Michaelis-Menten plot analysis; type: ADME, tissue-based, Macaca mulatta; details: rhesus monkey; summary of the method: as §7
# [21] = Prodrug conversion in human intestine S9 fractions assessed as formation of 1-ethyl-3-[6-fluoro-5-[2-(1-hydroxy-1-methyl-ethyl)pyrimidin-5-yl]-7-[(2R)-tetrahydrofuran-2-yl]-1H-benzimidazol-2-yl]urea by Michaelis-Menten plot analysis; type: ADME, tissue-based; summary of the method: as §7
# Staphylococcus aureus [22] = test: Antibacterial activity against methicillin/levofloxacin-resistant Staphylococcus aureus 156 in neutropenic CD1 mouse pneumonia model assessed as decrease in bacterial burden in lung at 30 mg/kg, po bid measured after 24 hrs; type: functional; summary of the method: as §1
# Staphylococcus aureus [23] = test: Antibacterial activity against methicillin-resistant Staphylococcus aureus 509 in neutropenic CD1 mouse pneumonia model assessed as decrease in bacterial burden in lung at 30 mg/kg, po bid measured after 24 hrs; type: functional; summary of the method: as §1
# Plasma [24] = test: Prodrug conversion in dog plasma assessed as formation of 1-ethyl-3-[6-fluoro-5-[2-(1-hydroxy-1-methyl-ethyl)pyrimidin-5-yl]-7-[(2R)-tetrahydrofuran-2-yl]-1H-benzimidazol-2-yl]urea at 1 mg/kg, iv measured at 4 hrs by LC-MS/MS analysis; type: ADME, organism-based, Canis lupus familiaris; details: in vivo; summary of the method: as §3
# Plasma [25] = test: Prodrug conversion in monkey plasma assessed as formation of 1-ethyl-3-[6-fluoro-5-[2-(1-hydroxy-1-methyl-ethyl)pyrimidin-5-yl]-7-[(2R)-tetrahydrofuran-2-yl]-1H-benzimidazol-2-yl]urea at 1 mg/kg, iv measured at 4 hrs by LC-MS/MS analysis; type: ADME, organism-based, Macaca mulatta; details: rhesus monkey, in vivo; summary of the method: as §3
# [26] = Aqueous solubility of the compound at pH 7; type: physicochemical; details: buffer
# Plasma [27] = test: Prodrug conversion in rat plasma assessed as formation of 1-ethyl-3-[6-fluoro-5-[2-(1-hydroxy-1-methyl-ethyl)pyrimidin-5-yl]-7-[(2R)-tetrahydrofuran-2-yl]-1H-benzimidazol-2-yl]urea at 1 mg/kg, iv measured at 4 hrs by LC-MS/MS analysis; type: ADME, organism-based; details: in vivo; summary of the method: as §3
# MDCK [28] = test: as §4; type: ADME, cell-based, Canis lupus familiaris; details: dog; summary of the method: as §5
# MDCK [29] = test: as §6; type: ADME, cell-based, Canis lupus familiaris; details: dog; summary of the method: as §5
smiles,measurement,setting,value
CCNC(=O)Nc1nc2cc(-c3cnc(C(C)(C)O)nc3)c(F)c([C@H]3CCCO3)c2[nH]1,MIC,Staphylococcus aureus [1],0.06 µg/mL
same,MIC,Staphylococcus aureus [2],0.06 µg/mL
same,Drug uptake,Plasma [3],Active
same,Drug uptake,Plasma [4],Active
same,Drug uptake,Plasma [5],Active
same,Drug uptake,Plasma [6],Active
same,Drug uptake,Plasma [7],Active
same,Drug uptake,Plasma [8],Active
same,MIC,Staphylococcus aureus [9],0.016 µg/mL
same,MIC,Enterococcus faecalis,0.016 µg/mL
same,MIC,Enterococcus faecium,0.063 µg/mL
same,MIC,Streptococcus pneumoniae,≤ 0.008 µg/mL
same,Ki,DNA gyrase,< 9 nM
same,Ki,Topoisomerase IV,12 nM
same,Papp A→B,[10],9.5 ×10⁻⁶ cm/s
same,Papp B→A,[11],16.3 ×10⁻⁶ cm/s
CCNC(=O)Nc1nc2cc(-c3cnc(C(C)(C)OP(=O)(O)O)nc3)c(F)c([C@H]3CCCO3)c2[nH]1,Drug metabolism,Plasma [12],metabolite_detected
same,Drug metabolism,Plasma [13],metabolite_detected
same,Drug metabolism,Plasma [14],metabolite_detected
same,Km,Liver [15],49.8 µM
same,Vmax,Liver [15],45.5 pmol/min/mg
same,Km,Liver [16],256 µM
same,Vmax,Liver [16],19.3 pmol/min/mg
same,Km,[17],122 µM
same,Vmax,[17],25.2 pmol/min/mg
same,Km,Liver [18],137 µM
same,Vmax,Liver [18],45.8 pmol/min/mg
same,Km,Intestine,736 µM
same,Vmax,Intestine,958 pmol/min/mg
same,Km,[19],998 µM
same,Vmax,[19],1162 pmol/min/mg
same,Km,[20],5180 µM
same,Vmax,[20],1974 pmol/min/mg
same,Vmax,[21],> 1000 pmol/min/mg
same,Activity,Staphylococcus aureus [1],Dose-dependent effect
same,Activity,Staphylococcus aureus [2],Dose-dependent effect
same,Activity,Staphylococcus aureus [22],>3 deltalog10CFU
same,Activity,Staphylococcus aureus [23],>3 deltalog10CFU
same,Drug metabolism,Plasma [24],metabolite_detected
same,Drug metabolism,Plasma [25],metabolite_detected
same,solubility,[26],75 mg/mL
same,MIC,Staphylococcus aureus [9],8 µg/mL
same,MIC,Enterococcus faecalis,1 µg/mL
same,MIC,Enterococcus faecium,4 µg/mL
same,MIC,Streptococcus pneumoniae,0.25 µg/mL
same,Ki,DNA gyrase,< 9 nM
same,Ki,Topoisomerase IV,30 nM
same,Drug metabolism,Plasma [27],metabolite_detected
same,Papp,MDCK [28],impermeable
same,Papp,MDCK [29],impermeable
C[C@H]1COc2c(N3CCN(C)CC3)c(F)cc3c(=O)c(C(=O)O)cn1c23.C[C@H]1COc2c(N3CCN(C)CC3)c(F)cc3c(=O)c(C(=O)O)cn1c23.O [LEVOFLOXACIN],MIC,Staphylococcus aureus [1],0.25 µg/mL
same,MIC,Staphylococcus aureus [2],8 µg/mL
